Measurements as given in ChEMBL document CHEMBL4428038, “Overcoming chloroquine resistance in malaria: Design, synthesis and structure-activity relationships of novel chemoreversal agents” (Eur J Med Chem, 2016).
Activity calls are given as the source filed them. The rule behind the calls is not given here.

Legend:
[1] = test system: Plasmodium falciparum; assay: Intrinsic antimalarial activity against chloroquine/artemisinin-resistant Plasmodium falciparum ARS233 harboring CRT K76T mutant assessed as reduction in parasite viability at 500 nM; format: functional, organism-based
[2] = test system: Plasmodium falciparum; assay: Intrinsic antimalarial activity against chloroquine-sensitive Plasmodium falciparum 3D7 isolate MRA-102 assessed as reduction in parasite viability at 500 nM; format: functional, organism-based
[3] = test system: Plasmodium falciparum; assay: Intrinsic antimalarial activity against intermediate chloroquine-resistant Plasmodium falciparum 7G8 isolate MRA-154 harboring CRT SVMNT haplotype mutant assessed as reduction in parasite viability at 500 nM; format: functional, organism-based
[4] = test system: Plasmodium falciparum; assay: Intrinsic antimalarial activity against chloroquine-resistant Plasmodium falciparum K1 isolate MRA-159 harboring CRT CVIET haplotype mutant assessed as reduction in parasite viability at 500 nM; format: functional, organism-based
[5] = test system: Plasmodium falciparum; assay: Intrinsic antimalarial activity against chloroquine/artemisinin-resistant Plasmodium falciparum NHP4773 harboring CRT K76T mutant assessed as reduction in parasite viability at 500 nM; format: functional, organism-based
[6] = test system: Plasmodium falciparum; assay: Intrinsic antimalarial activity against chloroquine/artemisinin-resistant Plasmodium falciparum ARS272 harboring CRT K76T mutant assessed as reduction in parasite viability at 500 nM; format: functional, organism-based
[7] = test system: Plasmodium falciparum; assay: Intrinsic antimalarial activity against chloroquine-resistant Plasmodium falciparum Dd2 isolate MRA-156 harboring CRT K76T mutant assessed as reduction in parasite viability at 500 nM; format: functional, organism-based
[8] = test system: Plasmodium falciparum K1; assay: Inhibition of CRT CVIET haplotype mutant in Plasmodium falciparum K1 isolate MRA-159 infected in erythrocytes assessed as chloroquine-coumarin probe accumulation at 10 uM after 10 hrs by Hoechst 33342 staining based flow cytometry (reference value: 35.57 +/- 3.84%); format: cell-based; parameters: scale not given: the % may be the effect or the level left
Outline: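 Infected erythrocyte cultures at 2.5% hematocrit and 7–12% parasitemia, synchronized to late-ring/early-trophozoite stage, were incubated with chloroquine-coumarin probe plus test agent for 10 h at 37 C. Cells were then washed, resuspended in PBS and read by flow cytometry (405 nm excitation, 450/50 filter). Hoechst-stained duplicate wells set parasitemia. Uptake = % infected erythrocytes fluorescent. Controls: PBS (negative), desipramine and parent compound (positive). ≥3 independent experiments; mean ± SEM.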

[9] = test system: Plasmodium falciparum; assay: Intrinsic antimalarial activity against chloroquine-sensitive Plasmodium falciparum HB3 isolate MRA-155 assessed as reduction in parasite viability at 500 nM; format: functional, organism-based
[10] = test system: Plasmodium falciparum; assay: Intrinsic antimalarial activity against chloroquine-resistant Plasmodium falciparum NHP4559 harboring CRT K76T mutant assessed as reduction in parasite viability at 500 nM; format: functional, organism-based

Row | Structure (SMILES) | Activity [1] | Activity [2] | Activity [3] | Activity [4] | Activity [5] | Activity [6] | Activity [7] | Activity [8] | Activity [9] | Activity [10]
1 | CC(C)(C)OC(=O)N1CCCC(NCc2ccccc2I)C1 (stereo unspecified) | inactive | inactive | inactive | inactive | inactive | inactive | inactive | 40.5% | inactive | inactive
2 | O=C1/C(=C/c2ccccc2)N2CCC1CC2 | inactive | inactive | inactive | inactive | inactive | inactive | inactive | 39% | inactive | inactive
3 | N#CC(CCBr)(c1ccccc1)c1ccccc1 | inactive | inactive | inactive | inactive | inactive | inactive | inactive | 29.6% | inactive | inactive
4 | Ic1ccccc1CN[C@@H]1C2CCN(CC2)[C@@H]1Cc1ccccc1 (relative stereo) | inactive | inactive | inactive | inactive | inactive | inactive | inactive | 25.8% | inactive | inactive
5 | CC(C)(C)OC(=O)N1CCCC(N)C1 (stereo unspecified) | inactive | inactive | inactive | inactive | inactive | inactive | inactive | 52.2% | inactive | inactive
6 | OC1(c2ccc(Cl)cc2)CCNCC1 | inactive | inactive | inactive | inactive | inactive | inactive | inactive | 27.5% | inactive | inactive
7 | N[C@@H]1C2CCN(CC2)[C@@H]1Cc1ccccc1 (relative stereo) | inactive | inactive | inactive | inactive | inactive | inactive | inactive | 40.1% | inactive | inactive
8 | O=C1Cc2ccccc2Sc2ccccc21 | inactive | inactive | inactive | inactive | inactive | inactive | inactive | 50.7% | inactive | inactive
9 | NCC(CCN1CCCCC1)(c1ccccc1)c1ccccc1 | inactive | inactive | inactive | inactive | inactive | inactive | inactive | 61% | inactive | inactive
10 | N#CC(CCN1CCC(O)(c2ccc(Cl)cc2)CC1)(c1ccccc1)c1ccccc1 | inactive | inactive | inactive | inactive | inactive | inactive | inactive | 25.9% | inactive | inactive
11 | N#CC(CCN1CCN(c2ccc(F)cc2)CC1)(c1ccccc1)c1ccccc1 | inactive | inactive | inactive | inactive | inactive | inactive | inactive | 49% | inactive | inactive
12 | O=C1C2CCN(CC2)C1Cc1ccccc1 (stereo unspecified) | inactive | inactive | inactive | inactive | inactive | inactive | inactive | 34.7% | inactive | inactive
13 | O=C1C2CCN(CC2)C1C(c1ccccc1)c1ccccc1 (stereo unspecified) | inactive | inactive | inactive | inactive | inactive | inactive | inactive | 49% | inactive | inactive
14 | NCC(CCN1CCC(N)CC1)(c1ccccc1)c1ccccc1 | inactive | inactive | inactive | inactive | inactive | inactive | inactive | 58.9% | inactive | inactive
15 | N#CC(CCN1CCC(N)CC1)(c1ccccc1)c1ccccc1 | inactive | inactive | inactive | inactive | inactive | inactive | inactive | 58% | inactive | inactive
16 | N#CC(CCN1CCC(O)CC1)(c1ccccc1)c1ccccc1 | inactive | inactive | inactive | inactive | inactive | inactive | inactive | 63.9% | inactive | inactive
17 | NC(=O)C(CCN1CCC(O)CC1)(c1ccccc1)c1ccccc1 | inactive | inactive | inactive | inactive | inactive | inactive | inactive | 51.3% | inactive | inactive
18 | CC(C)(C)OC(=O)NC1CCN(CCC(C#N)(c2ccccc2)c2ccccc2)CC1 | inactive | inactive | inactive | inactive | inactive | inactive | inactive | 38.8% | inactive | inactive
19 | CSc1ccc2c(c1)C(=O)Cc1ccccc1S2 | inactive | inactive | inactive | inactive | inactive | inactive | inactive | 49.3% | inactive | inactive
20 | Ic1ccccc1CNCC(c1ccccc1)c1ccccc1 | inactive | inactive | inactive | inactive | inactive | inactive | inactive | 50.9% | inactive | inactive
21 | c1ccc(CNC2C3CCN(CC3)C2Cc2ccccc2)cc1 (mixture of isomers) | inactive | inactive | inactive | inactive | inactive | inactive | inactive | 74.4% | inactive | inactive
22 | CC(C)(C)OC(=O)N1CCN(C2Cc3ccccc3Sc3ccc(Cl)cc32)CC1 (stereo unspecified) | inactive | inactive | inactive | inactive | inactive | inactive | inactive | 43.4% | inactive | inactive
23 | NC(=O)C(CCN1CCN(c2ccc(F)cc2)CC1)(c1ccccc1)c1ccccc1 | inactive | inactive | inactive | inactive | inactive | inactive | inactive | 57.7% | inactive | inactive
24 | CNCCCN1c2ccccc2CCc2ccccc21 | – | – | – | – | – | – | – | 78.8% | – | –
